# From PubChem
# NR1D1 modulator = modulators of Rev-erb alpha DNA binding, primary screen, biochemical, FITC-DNA, fluorescence polarization, uHTS; Rev-erbα–FITC-DNA binding, 90 min; 370,000 compounds, 0.79% hits; Nuclear receptor subfamily 1 group D member 1 (Homo sapiens), P20393; activity, % at 10 µM;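 active means activity above about 14%, limit read from the data; passing the limit was not always enough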
# PG9 binder = binders of HIV-1 gp120 antibody PG9, primary screen, biochemical, TR-FRET. HIV-1 gp120 / PG9 antibody interaction. inhibition, % at 6.7 µM. 360,000 compounds, 0.43% hits. TR-FRET gp120-PG9 antibody binding; in the data active means inhibition above about 8.5%
# NR2E3 ag-1 = NR2E3 agonists in two-hybrid cells, primary screen, cell-based, luminescence, CHO-S, Gal4-NCOR/VP16-NR2E3; luciferase; inhibition of corepressor binding, % at 3.98 µM; 360,000 compounds, 0.35% hits;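 active means inhibition above the mean of all tested compounds plus 3 SD, cut at about 70% in these data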;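 further: higher means lower luciferase signal from less NR2E3 corepressor binding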
# Target sequence (Q9Y5X4 whole entry, looked up, the tested form may be a part): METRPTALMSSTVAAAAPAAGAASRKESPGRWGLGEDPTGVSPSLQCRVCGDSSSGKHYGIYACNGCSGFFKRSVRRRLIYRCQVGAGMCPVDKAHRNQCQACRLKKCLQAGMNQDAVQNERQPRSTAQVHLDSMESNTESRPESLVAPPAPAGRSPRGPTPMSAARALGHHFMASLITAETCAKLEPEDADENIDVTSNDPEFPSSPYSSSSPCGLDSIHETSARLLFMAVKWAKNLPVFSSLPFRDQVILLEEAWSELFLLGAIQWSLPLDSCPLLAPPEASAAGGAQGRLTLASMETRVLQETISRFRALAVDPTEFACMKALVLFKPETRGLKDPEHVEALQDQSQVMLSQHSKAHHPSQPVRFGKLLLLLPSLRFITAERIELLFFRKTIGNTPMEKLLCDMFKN
# NR2E3 ag-2 = inhibitors of NR2E3-RetCOR corepressor binding, primary screen, NR2E3 agonist project, biochemical, TR-FRET, GST-NR2E3, biotin-RetCOR; Photoreceptor-specific nuclear receptor (Homo sapiens), Q9Y5X4; 1536-well; inhibition of corepressor binding, % at 4.78 µM; 320,000 compounds, 0.12% hits;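 active means percent inhibition above the cutoff of mean plus 3 SD of all tested compounds, set per screening campaign, cut at about 20% in these data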
#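 Material – GST-tagged NR2E3 plus biotinylated RetCOR corepressor · Quantity – NR2E3 fusion 1.35 nM · Times – 5 h incubation at 4 °C · Medium – pH 7.5 Tris-based buffer · Technique – TR-FRET, Eu(K)-anti-GST donor, streptavidin-D2 acceptor, ex 340, em 617/671 nm · Benchmarks – high control biotin, low control 0.6% DMSO · Format – 1536-well plates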
# NR2E3 ag conf = NR2E3 agonist confirmation in cells, cell-based, luminescence, CHO-S two-hybrid; shares compounds with NR2E3 ag-1; CHO-S mammalian two-hybrid NR2E3-NCOR, luciferase luminescence; inhibition, % at 3.98 µM; 2,300 compounds, 51% hits; AID 624378, 2012;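 active means average inhibition above a cutoff equal to the mean inhibition of all tested compounds plus one SD, cut at about 70% in these data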
# VP16 counter = GAL4-VP16 reporter modulators, confirmation, counter-screen for NR2E3 agonist project, cell-based, luminescence, CHO-S, high throughput; shares compounds with NR2E3 ag-1; CHO-S GAL4-VP16 luciferase reporter; inhibition, % at 3.98 µM; 2,300 compounds, 29% hits;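 active means mean inhibition above a cutoff equal to the average over all tested compounds plus one standard deviation, cut at about 70% in these data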;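 further: luciferase from a UAS reporter driven by GAL4-VP16 transactivation; higher means less reporter light so more repression of VP16 activity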
# A number is an active result; n = inactive; x = not tested or not shown. Most compounds without a hit are left out; they make up all but 1.5% or so of the library.
SMILES,NR1D1 modulator,PG9 binder,NR2E3 ag-1,NR2E3 ag-2,NR2E3 ag conf,VP16 counter
CC(=O)[C@@]1(O)CCC2C3C=C(Cl)C4=CC(=O)[C@@H]5C[C@H]5[C@]4(C)C3CC[C@@]21C (stereo not given in full),n,x,x,x,x,x
CCn1c(=O)[nH]n(C/C(C)=C\c2c[n+](Cc3ccc4c(c3)OCO4)c(N)[nH]2)c1=O,n,x,x,x,x,x
Cc1c(C(C)C)c(=O)n(-c2ccc(S(=O)(=O)NCc3ccccc3)cc2)n1C,n,n,81,n,94,81
Cc1ccc2[nH]c3c(N4CCc5ccccc5C4)ncnc3c2c1,n,n,n,n,94,77
O=C(c1cc(S(=O)(=O)N2CCN(c3ccccc3)CC2)ccc1Cl)N1CCCC(C(F)(F)F)C1 (stereo not given),n,n,82,n,92,76
Cc1sc2ncnc(NC3CCN(Cc4ccccc4)CC3)c2c1C,n,n,75,n,95,80
COC(=O)[C@H](Cc1ccccc1)N(Cc1cn(Cc2ccccc2)nn1)S(=O)(=O)c1ccccc1Br,n,x,x,x,x,x
Cc1ccc(-n2c(C)nc3c(cnn3-c3ccc(F)cc3)c2=O)cc1C,n,n,n,n,88,n
Nn1c(SCC(=O)Nc2cccc3ccccc23)nnc1-c1cc(-c2ccc(Cl)cc2)n[nH]1,n,x,x,x,x,x
COc1cccc(CN2CCC(Oc3ccc(C(=O)N4CCCCC4)cc3)CC2)c1O,n,n,n,n,x,x
CN1C(=O)CC(C)(c2ccccc2)C1=O (stereo not given),n,x,x,x,x,x
CC(=O)c1c(C)oc2ccc(N(C(=O)c3ccncc3)S(=O)(=O)c3ccccc3)cc12,n,n,n,n,x,x
c1ccc(CNc2nc(NCc3ccccc3)c3sccc3n2)cc1,n,n,n,x,74,n
Cn1c(-c2ccc(C#N)cc2)c(C#Cc2ccccc2)c2ccccc21,n,n,n,x,x,x
c1ccc(CCNc2ccnc3cc4ccccc4cc23)cc1,n,n,93,x,97,82
Cc1cc(SCC(=O)N2CCCC2=O)nc2c(C)cccc12,n,n,n,n,x,x
COC1CC(C)C(OC)c2cc(O)cc(c2O)NC(=O)C(C)=CC=CC(C)C(OC(N)=O)C(C)=CC(C)C1OC (stereo not given),n,n,n,x,x,x
Cc1ccc(-c2nnc(SCC(=O)Nc3ccc(Oc4ccccc4)cc3)n2-c2ccc(Cl)cc2)cc1,n,x,x,x,x,x
Cc1cccc(N2CCN(C(=O)c3cc(S(=O)(=O)N(C)C)ccc3Cl)CC2)c1C,n,x,x,x,x,x
O=C(c1cc2nc(-c3ccc(F)cc3)cc(C(F)(F)F)n2n1)N1CCCCC1c1cccnc1 (stereo not given),n,n,n,n,88,n
CCCCc1ccc(-c2noc(CCC(=O)NCC)n2)cc1,n,x,x,x,x,x
O=C(CSc1nnc(-c2ccco2)n1-c1ccc(Cl)cc1)Nc1ccc(S(=O)(=O)Nc2nccs2)cc1,n,x,x,x,x,x
c1ccc2c(c1)oc1c(N3CCOCC3)ncnc12,n,n,n,n,x,x
COc1cc(NC(=O)Cc2nn(C)c(=O)c3ccccc23)cc(OC)c1,n,n,n,n,x,x
Cc1nn(-c2nc3ccccc3[nH]2)c(=O)c2ccccc12,n,n,n,n,n,n
SMILES,NR1D1 modulator,PG9 binder,NR2E3 ag-1,NR2E3 ag-2,NR2E3 ag conf,VP16 counter
O=[N+]([O-])c1ccc(NC(=S)NCCc2ccc(F)cc2)cc1,n,n,n,n,77.1,n
Cc1c(/C(O)=C2/C(=O)C(=O)N(Cc3cccnc3)C2c2cccs2)cnn1-c1ccccc1 (stereo not given),n,n,n,n,x,x
COc1ccc(C(=O)Nc2ccc(Oc3ncnc4sc(-c5ccccc5)cc34)cc2)cc1OC,n,n,n,n,x,x
CN(CCOc1ccc(Cl)cc1)C(=O)c1cccc(S(=O)(=O)N2CCN(Cc3ccccc3)CC2)c1,n,n,84,x,92,74
CCOC(=O)[C@@]12CN(C(=O)OC(C)(C)C)CC=C1N(Cc1ccc(OC)cc1)C(=O)[C@H]2CC(=O)NCc1ccc(C)o1,n,x,x,x,x,x
COCCn1c(SCC(=O)Nc2cccc(OC)c2)nc2c(oc3ccccc32)c1=O,n,n,n,n,x,x
CCCCC#CC(CC)NCc1ccc(OC)cc1OC (stereo not given),n,x,x,x,x,x
c1coc(CN(Cc2ccco2)c2ncnc3c2oc2ccccc23)c1,x,x,n,n,77,n
Cc1ccsc1-c1nc(CSCC(=O)N2CCN(c3ccccc3)CC2)c(C)o1,n,n,n,n,n,n
CCOc1ccc(-n2c(SCC(=O)Nc3ccc(S(=O)(=O)Nc4cc(C)nc(C)n4)cc3)nnc2-c2ccc(C)cc2)cc1,n,x,x,x,x,x
CCCN(CC1CC1)C(=S)NC(=O)c1cc(Br)ccc1Cl,n,n,81,x,n,n
COC(=O)C1CN(Cc2cn(CCOC(C)=O)nn2)CCS(=O)(=O)N1Cc1ccccc1 (stereo not given),n,x,x,x,x,x
CCOC(=O)c1sc2nccc(N(C)C)c2c1N=CNOCc1ccccc1,n,n,n,n,x,x
Cc1csc(NC(=O)Cc2nn(C)c(=O)c3ccccc23)n1,n,n,n,n,n,n
COc1ccc(CN2C[C@]3(C=C4CCCCC4n4c(=O)n(-c5ccccc5)c(=O)n43)N=C2NC(=O)c2ccccc2)c(OC)c1 (stereo not given in full),n,x,x,x,x,x
CC(C)(C)c1ccc(CC(=O)N2CCC2(C)C(=O)Nc2cnc3ccccc3c2)cc1 (stereo not given),n,n,n,x,n,n
Cc1cc(C)cc(C(=O)OCCN(C)C2CN(Cc3cn(Cc4ccccc4C(F)(F)F)nn3)S(=O)(=O)C2)c1 (stereo not given),n,x,x,x,x,x
Cc1ccc(NS(=O)(=O)c2ccc(C(=O)N3CCN(c4ncccn4)CC3)cc2)cc1,n,n,83,n,74,n
Cc1ccc(OCCNS(=O)(=O)c2ccc(N3CCCC3=O)cc2)cc1,n,n,n,n,86,72
Cc1cc(Cl)ccc1C(O)c1ncc(-c2ccc(F)cc2)[nH]1 (stereo not given),x,x,n,x,n,n
CC(C)c1ccc(-c2csc(NC(=O)c3cccs3)c2C(=O)O)cc1,n,n,n,n,94.4,n
Cc1cc(C(=O)CSc2ccccc2)cc(C)c1O,n,n,n,n,x,x
O=C(Nc1nnc(-c2cccs2)o1)c1cc(-c2ccccc2)nc2ccccc12,n,n,71,n,99,n
CCc1nnc(NC(=O)c2nc(S(=O)(=O)Cc3ccc(C)cc3)ncc2Cl)s1,n,n,n,n,n,n
COc1ccc2cc(C(C)C(=O)Nc3cccc(S(=O)(=O)N(C)C)c3)ccc2c1 (stereo not given),n,n,n,n,n,n
SMILES,NR1D1 modulator,PG9 binder,NR2E3 ag-1,NR2E3 ag-2,NR2E3 ag conf,VP16 counter
Cc1cnc(NC(=O)CCCc2nc3ccccc3s2)s1,n,n,109,n,98,n
Cc1nn(C)cc1C(C)NC(=O)c1cc(COc2cccc3cnccc23)on1 (stereo not given),n,n,n,n,n,n
Cc1ccc(OCc2nnc(SCc3nc4ccccc4[nH]3)n2Cc2ccco2)cc1,n,n,n,n,n,n
O=S1(=O)c2ccc(N3CC[C@H](O)C3)cc2O[C@H]2CCN1C2,n,x,x,x,x,x
CSC(=S)NN=C(C)c1cccc(C)n1,n,n,n,x,n,n
O=C(CCCN1C(=O)/C(=C/c2ccccc2Cl)SC1=S)NNC(=O)c1ccccc1,n,n,n,n,x,x
